Test results: ChEMBL document CHEMBL1136009, “Novel p53 inactivators with neuroprotective action: syntheses and pharmacological evaluation of 2-imino-2,3,4,5,6,7-hexahydrobenzothiazole and 2-imino-2,3,4,5,6,7-hexahydrobenzoxazole derivatives” (J Med Chem, 2002)

Tests used:
PC-12 [1] = experiment: Effective concentration to induce 25 % protection of rat PC12 cells from camptothecin-induced cell death; assay type: functional
Method in brief: (§1)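 PC12 cells grown in RPMI1640 with 10% horse serum and 5% fetal calf serum to 70–80% confluence, seeded at 2.2×10^4 cells/mL, grown 12 h. Pretreated 6 h with compound (100–400 nM, 0.4% DMSO final), then camptothecin 40 μM for 24 h. Live cells read by BCECF AM (5 μM, 45 min) fluorescence, ex 490/em 535 nm. EC25/EC50 from logit plot versus log concentration, n = 3.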

PC-12 [2] = experiment: Effective concentration to induce 50 % protection of rat PC12 cells from camptothecin-induced cell death; assay type: functional, cell-based; method in brief: as §1
[3] = Neuronal survival of cells in response to compound (100 nM) addition to camptothecin (5 uM) to rat hippocampal neurons; assay type: functional, Hippocampus
Method in brief: (§2)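 Primary hippocampal cultures from embryonic day 18 Sprague–Dawley rats, used at 9–10 days in Neurobasal/B-27 medium. Compound added 1 h before the DNA-damaging agent (camptothecin or etoposide); the agents were made as 500× DMSO stocks. Viable neurons (intact neurites, smooth round soma) were counted in premarked fields before treatment and 24 h after. Results are given as percent survival, mean ± SD.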

[4] = Neuronal survival of cells in response to compound (100 nM) addition to etoposide (2.5 uM) to rat hippocampal neurons; assay type: functional, Hippocampus; method in brief: as §2
[5] = Neuronal survival of cells in response to compound (100 nM) addition to camptothecin (5 uM) to hippocampal neurons; assay type: functional, Rattus norvegicus, Hippocampus; method in brief: as §2
[6] = Neuronal survival of cells in response to compound (100 nM) addition to etoposide (2.5 uM) to hippocampal neurons; assay type: functional, Rattus norvegicus, Hippocampus; method in brief: as §2
[7] = Neuroprotective action against glutamate (20 uM) induced cell death in hippocampal neurons; assay type: functional, Rattus norvegicus, Hippocampus
Method in brief: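 E18 Sprague–Dawley rat hippocampal cultures (9–10 days old) were pretreated with compound (0.04 μM) 1 h before glutamate in Locke's medium; glutamate came from a fresh 200× saline stock. Viable neurons in premarked fields were counted before treatment and 24 h after insult onset, judged by neurite and soma morphology. Results are given as percent survival, mean ± SD.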

N=c1sc2c(n1CC(=O)c1ccc(Cl)cc1)CCCC2
EC25 (PC-12 [1]): 120 nM | EC50 (PC-12 [2]): 190 nM

Nc1nc2c(s1)CCCC2
EC25 (PC-12 [1]): 855 nM | EC50 (PC-12 [2]): 8750 nM

CCOC(=O)Cn1c2c(sc1=N)CCCC2
EC25 (PC-12 [1]): 230 nM | EC50 (PC-12 [2]): 595 nM

N=c1sc2c(n1CC(=O)c1ccc(-c3ccccc3)cc1)CCCC2
EC25 (PC-12 [1]): 340 nM | EC50 (PC-12 [2]): 770 nM

Br.Cc1ccc(C(=O)Cn2c3c(sc2=N)CC(C)CC3)cc1 (configuration not stated)
Survival [3]: 29% | Survival [4]: 60% | EC25 (PC-12 [1]): 100 nM | EC50 (PC-12 [2]): 305 nM

COc1ccccc1C(=O)Cn1c2c(sc1=N)CCCC2
EC25 (PC-12 [1]): 250 nM | EC50 (PC-12 [2]): 350 nM

CCC(=O)Cn1c2c(oc1=N)CCCC2
EC50 (PC-12 [2]): 145 nM

Br.N=c1sc2c(n1Cc1ccccc1)CCCC2
Survival [5]: 61% | Survival [6]: 78% | Survival [7]: 43% | EC25 (PC-12 [1]): 415 nM | EC50 (PC-12 [2]): 740 nM

COc1ccc(C(=O)Cn2c3c(sc2=N)CCCC3)cc1
EC25 (PC-12 [1]): 150 nM | EC50 (PC-12 [2]): 180 nM

N=c1sc2c(n1CC(=O)c1ccccc1)CCCC2
EC25 (PC-12 [1]): 80 nM | EC50 (PC-12 [2]): 170 nM

Cc1ccc(C(=O)Cn2c3c(oc2=N)CCCC3)cc1
EC25 (PC-12 [1]): 35 nM | EC50 (PC-12 [2]): 70 nM

COc1cccc(C(=O)Cn2c3c(sc2=N)CCCC3)c1
EC25 (PC-12 [1]): 340 nM | EC50 (PC-12 [2]): 420 nM

N=c1sc2c(n1CC(=O)c1ccc(F)cc1)CCCC2
EC25 (PC-12 [1]): 300 nM | EC50 (PC-12 [2]): 380 nM

N=c1sc2c(n1CC(=O)c1ccc([N+](=O)[O-])cc1)CCCC2
EC25 (PC-12 [1]): 230 nM | EC50 (PC-12 [2]): 410 nM

Br.CCC(=O)Cn1c2c(sc1=N)CCCC2
Survival [5]: 65% | Survival [6]: 71% | Survival [7]: 43% | EC25 (PC-12 [1]): 410 nM | EC50 (PC-12 [2]): 570 nM
